Data taken from PubChem BioAssay AID588752 (Vanderbilt Specialized Chemistry Center, 2011).
Calls of active or inactive are those of the source. How the calls were made is not given here.

Target: Muscarinic acetylcholine receptor M5 (Rattus norvegicus) (UniProt P08911)
Assay: rat M5 receptor positive allosteric modulation, dose response, selectivity assay, CHO cells, Fluo-4 calcium mobilization (AID 588752)
Settings: Fluo-4, ACh EC20, at 30 µM (top of the series)
Summary of the method: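 Test system: Rat M5 stable CHO cell line | Signal: Kinetic calcium fluorescence, Fluo-4 AM dye | Reagent: Acetylcholine at EC20, then acetylcholine at EC80 | Incubation: 144 s compound pre-incubation, 86 s to EC80, 37 °C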

Sequence of Muscarinic acetylcholine receptor M5 (Rattus norvegicus) (P08911 whole entry, looked up): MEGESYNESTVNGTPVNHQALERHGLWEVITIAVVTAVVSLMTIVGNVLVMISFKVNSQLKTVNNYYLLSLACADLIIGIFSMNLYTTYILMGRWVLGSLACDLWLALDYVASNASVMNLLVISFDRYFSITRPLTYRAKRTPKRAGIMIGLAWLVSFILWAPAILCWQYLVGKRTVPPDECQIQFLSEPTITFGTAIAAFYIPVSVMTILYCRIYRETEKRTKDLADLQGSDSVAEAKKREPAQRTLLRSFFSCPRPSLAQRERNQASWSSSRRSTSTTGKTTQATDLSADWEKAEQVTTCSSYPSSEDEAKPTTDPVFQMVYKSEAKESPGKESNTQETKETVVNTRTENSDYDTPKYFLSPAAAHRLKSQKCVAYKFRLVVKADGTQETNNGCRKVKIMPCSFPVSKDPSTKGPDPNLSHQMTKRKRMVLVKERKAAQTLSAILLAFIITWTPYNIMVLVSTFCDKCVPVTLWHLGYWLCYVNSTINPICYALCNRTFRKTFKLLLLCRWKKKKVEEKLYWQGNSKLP

outcome, inactive:
Cc1nc2sc(C(=O)NCCc3ccncc3)c(N)c2c(C)c1Cl
Cc1nc2sc(C(=O)NCc3nccs3)c(N)c2c(C)c1Cl
Cc1nc2sc(C(=O)NCc3cccc(F)c3F)c(N)c2c(C)c1Cl
Cc1nc2sc(C(=O)NCc3ccncn3)c(N)c2c(C)c1Cl
Cc1nc2sc(C(=O)NC3CC3)c(N)c2c(C)c1Cl
Cc1nc2sc(C(=O)NCc3cccnc3)c(N)c2c(C)c1Cl
Cc1nc2sc(C(=O)NCc3ccncc3)c(N)c2c(C)c1Cl
Cc1nc2sc(C(=O)NCc3ccccc3)c(N)c2c(C)c1Cl
Cc1nc2sc(C(=O)NCc3ccc4c(c3)OCO4)c(N)c2c(C)c1Cl
